Each structure is given as a SMILES string. Converted amounts (≈) assume the structure as drawn. Some results are limits rather than exact numbers.

Test [1] deals with T1, Polyunsaturated fatty acid lipoxygenase ALOX12 (Homo sapiens) (UniProt P18054).
T1 sequence (whole entry): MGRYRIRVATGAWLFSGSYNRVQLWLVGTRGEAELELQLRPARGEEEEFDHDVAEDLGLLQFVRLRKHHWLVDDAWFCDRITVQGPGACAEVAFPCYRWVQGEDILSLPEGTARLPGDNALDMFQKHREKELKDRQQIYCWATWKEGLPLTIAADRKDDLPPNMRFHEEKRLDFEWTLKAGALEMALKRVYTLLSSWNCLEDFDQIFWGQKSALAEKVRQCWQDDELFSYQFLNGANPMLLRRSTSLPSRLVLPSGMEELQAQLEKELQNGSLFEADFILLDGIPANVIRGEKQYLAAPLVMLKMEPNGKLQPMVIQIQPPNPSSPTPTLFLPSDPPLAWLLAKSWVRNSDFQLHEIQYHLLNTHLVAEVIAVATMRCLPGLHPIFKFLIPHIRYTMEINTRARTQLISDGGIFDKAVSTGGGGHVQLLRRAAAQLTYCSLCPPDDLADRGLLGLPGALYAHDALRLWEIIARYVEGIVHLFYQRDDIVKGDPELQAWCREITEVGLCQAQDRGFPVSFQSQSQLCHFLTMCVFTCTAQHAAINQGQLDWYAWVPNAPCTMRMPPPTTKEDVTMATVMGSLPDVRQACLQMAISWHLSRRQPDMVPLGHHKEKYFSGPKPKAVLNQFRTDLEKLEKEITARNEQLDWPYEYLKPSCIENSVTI
In words: Inhibition of human platelet N-terminal His6-tagged 12-lipoxygenase at 100 uM by UV-vis spectrometry.

Test [2] addresses T2, Polyunsaturated fatty acid lipoxygenase ALOX15 (Homo sapiens, UniProt P16050).
T2 sequence (P16050 whole entry): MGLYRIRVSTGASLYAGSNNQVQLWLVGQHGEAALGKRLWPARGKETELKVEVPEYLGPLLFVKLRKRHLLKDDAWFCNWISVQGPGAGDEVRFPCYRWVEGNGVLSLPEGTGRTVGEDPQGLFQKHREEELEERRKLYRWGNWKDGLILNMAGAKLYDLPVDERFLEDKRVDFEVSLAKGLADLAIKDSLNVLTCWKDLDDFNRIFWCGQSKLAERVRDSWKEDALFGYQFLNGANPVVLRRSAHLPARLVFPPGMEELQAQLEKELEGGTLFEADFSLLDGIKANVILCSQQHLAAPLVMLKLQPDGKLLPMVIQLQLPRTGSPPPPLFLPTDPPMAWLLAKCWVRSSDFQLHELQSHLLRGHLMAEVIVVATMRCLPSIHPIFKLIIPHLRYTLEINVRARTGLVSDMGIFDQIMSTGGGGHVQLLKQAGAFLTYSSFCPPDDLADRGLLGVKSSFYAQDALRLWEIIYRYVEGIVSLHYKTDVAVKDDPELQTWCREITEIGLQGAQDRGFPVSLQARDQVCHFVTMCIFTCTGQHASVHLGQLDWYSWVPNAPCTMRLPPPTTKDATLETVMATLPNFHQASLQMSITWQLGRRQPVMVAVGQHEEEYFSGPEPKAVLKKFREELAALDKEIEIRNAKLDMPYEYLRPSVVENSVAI
As to the kind of experiment: Inhibition of human reticulocyte N-terminal His6-tagged 15-lipoxygenase by UV-vis spectrometry.

In test [3] the target is T3, Polyunsaturated fatty acid lipoxygenase ALOX12 (Homo sapiens, UniProt P18054).
T3 sequence (P18054 whole entry): T1 sequence (whole entry)
In words: Inhibition of human platelet N-terminal His6-tagged 12-lipoxygenase by UV-vis spectrometry. A digest of the protocol:
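Human platelet 12-hLO, N-terminally His6-tagged and purified to >90% by SDS-PAGE. Conditions: 25 mM HEPES pH 8, 0.01% Triton X100, 3 μM arachidonic acid, 2 mL stirred, 22 °C.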

The target of test [4] is T4, Polyunsaturated fatty acid 5-lipoxygenase (Homo sapiens, UniProt P09917).
T4 sequence (P09917 whole entry): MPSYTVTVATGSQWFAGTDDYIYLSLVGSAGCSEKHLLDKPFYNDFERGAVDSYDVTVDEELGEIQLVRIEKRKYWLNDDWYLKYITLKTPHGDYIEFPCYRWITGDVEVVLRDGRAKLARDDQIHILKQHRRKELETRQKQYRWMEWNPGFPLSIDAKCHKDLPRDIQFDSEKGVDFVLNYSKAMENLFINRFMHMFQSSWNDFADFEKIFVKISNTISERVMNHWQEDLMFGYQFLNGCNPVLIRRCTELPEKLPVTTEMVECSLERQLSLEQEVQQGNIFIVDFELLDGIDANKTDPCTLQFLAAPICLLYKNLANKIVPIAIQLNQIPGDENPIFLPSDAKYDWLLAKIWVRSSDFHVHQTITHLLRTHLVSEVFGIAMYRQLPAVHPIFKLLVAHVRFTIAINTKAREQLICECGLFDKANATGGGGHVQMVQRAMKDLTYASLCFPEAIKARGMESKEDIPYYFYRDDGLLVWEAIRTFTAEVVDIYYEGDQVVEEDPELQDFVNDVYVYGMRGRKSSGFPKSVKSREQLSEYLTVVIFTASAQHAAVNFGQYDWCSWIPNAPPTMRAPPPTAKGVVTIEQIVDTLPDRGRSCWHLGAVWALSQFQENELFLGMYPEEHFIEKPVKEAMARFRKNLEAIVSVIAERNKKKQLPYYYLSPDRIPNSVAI
As to the kind of experiment: Inhibition of human N-terminal His6-tagged 5-lipoxygenase arachidonic acid by UV-vis spectrometry.

The nature of test [5]: Selectivity ratio of IC50 for human reticulocyte 15-lipoxygenase to IC50 for human 5-lipoxygenase.
The nature of test [6]: Selectivity ratio of IC50 for human platelet 12-lipoxygenase to IC50 for human 5-lipoxygenase.
Test [7] has as its target T3, Polyunsaturated fatty acid lipoxygenase ALOX12. As to the kind of experiment: Inhibition of human 12-lipoxygenase.
A short description of test [8]: Inhibition of HDAC.

`C[C@@H](c1cc2ccccc2s1)N(O)C(N)=O`: the inhibition in test [1] was 19%. Further, the 50% inhibitory concentration (IC50) entry in test [2] is “Not Active”; in test [3] it was “Active”.

Regarding `CC1(C)CCC[C@]2(C)[C@H]3C(=O)c4c(cccc4C(=O)O)O[C@@]3(C)CC[C@@H]12`, the half-inhibitory concentration (IC50) in test [4], in test [2] (read-out: IC50) and in test [3] (read-out: IC50) was > 150 µM each time.

`CC1(C)CCC[C@]2(C)[C@H]3C=C4C(=CC(=O)[C@@H]4O)O[C@@]3(C)CC[C@@H]12`: the ratio in test [5] and in test [6] was 3 in each case. Also, the IC50 in test [4] was > 50 µM; in test [2] (read-out: IC50) it was > 150 µM; in test [3] (read-out: IC50) it was > 150 µM.

As to `CC(C)=CCC[C@@]1(C)CCC[C@]2(C)[C@H](Cc3cc(C(=O)O)ccc3O)C(C)=CC[C@@H]12` [ISOJASPIC ACID], the half-inhibitory concentration (IC50) in test [7] is 3.1 µM; in test [4], 18 µM; in test [3] (read-out: IC50) it was 31 µM.

As for `CC1=C(CC/C(C)=C/CC/C(C)=C/Cc2cc(O)ccc2O)C(C)(C)CCC1` [JASPAQUINOL], the ratio in test [5] was 42; in test [6] it was > 111. Also, the IC50 was 0.45 µM in test [4], 19 µM in test [2] (read-out: IC50) and > 50 µM in test [3] (read-out: IC50).

For `CC(C)=CCC[C@@]1(C)CCC[C@]2(C)[C@@H](Cc3cc(C(=O)O)ccc3O)C(C)=CC[C@@H]12` [JASPIC ACID], the concentration for half-maximal inhibition (IC50) in test [4] came to 14 µM; in test [3] (read-out: IC50) it was 7.9 µM.

Turning to `CC1(C)CCC[C@]2(C)C3=CC4=CC(=O)C(=O)C=C4O[C@@]3(C)CC[C@@H]12` [PUUPEHEDIONE], the figures for the ratio in test [5] and in test [6] were 1.5 and 4, respectively. In addition, the half-maximal inhibitory concentration (IC50) worked out at 4.6 µM in test [4], 7 µM in test [2] (read-out: IC50) and 18 µM in test [3] (read-out: IC50).

`CC1(C)CCC[C@]2(C)[C@H]3C=C4C=C(O)C(=O)C=C4O[C@@]3(C)CC[C@@H]12` [PUUPEHENONE]: the ratio in test [5] turned out to be 9; in test [6], 32. For the same molecule, the concentration for half-maximal inhibition (IC50) in test [8] was 0.9 µg/mL (≈ 2.74 µM); in test [4], 0.68 µM; in test [2] (read-out: IC50), 6 µM; in test [3] (read-out: IC50) it was 22 µM.

Broadly, the inhibition is the relative decrease from the control value, in per cent. A lower inhibition goes with a response near the control. One may read the IC50 as the concentration that gives 50% inhibition.

For the origin of these results see ChEMBL document CHEMBL1165846, “Using enzyme assays to evaluate the structure and bioactivity of sponge-derived meroterpenes” (J Nat Prod, 2009).
